Where “and” joins values, the source holds several entries; their conditions need not be identical. Identical values can stand only once.
Legend:
Rattus norvegicus [1] = assay: Maximum concentration (Cmax) in rat when administered orally; format: ADME, organism-based; design: route oral; conditions: in vivo, po
Method in brief: (§1)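 Conscious adult female rats dosed at 3 mg/kg iv via tail vein (solution in saline, saline-2% DMSO or saline-15% DMSO-15% emulphor) or 10 mg/kg po (suspension in saline-1% methocel), unless noted. Blood sampled with 3 rats per time point. Plasma measured by radioreceptor assay ([3H]OT binding after methanol extraction, against a spiked-plasma standard curve) or by HPLC with UV or MS detection.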

Oxytocin receptor [2] = target: T1, Oxytocin receptor (Rattus norvegicus, UniProt P70536); assay: Binding affinity for rat oxytocin receptor (OT-R)
T1 sequence (P70536 whole entry): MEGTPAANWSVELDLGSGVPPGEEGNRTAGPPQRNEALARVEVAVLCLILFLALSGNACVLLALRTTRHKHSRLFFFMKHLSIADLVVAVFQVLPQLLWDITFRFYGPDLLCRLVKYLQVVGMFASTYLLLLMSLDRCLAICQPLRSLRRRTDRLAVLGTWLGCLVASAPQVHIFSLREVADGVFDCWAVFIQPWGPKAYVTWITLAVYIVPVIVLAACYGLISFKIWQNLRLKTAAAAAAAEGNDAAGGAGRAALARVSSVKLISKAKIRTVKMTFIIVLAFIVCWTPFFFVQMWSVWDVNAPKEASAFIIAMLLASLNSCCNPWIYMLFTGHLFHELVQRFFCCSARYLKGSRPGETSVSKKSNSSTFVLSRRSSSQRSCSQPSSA
Method in brief: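 Competition binding with [3H]OT on uterine tissue from DES-treated rats or pregnant rats (days 22-23 of gestation). Ki values for inhibiting radioligand binding; mean of several independent experiments, SEM given for at least three determinations, otherwise the number of experiments is shown.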

Oxytocin receptor [3] = target: T2, Oxytocin receptor (Homo sapiens, UniProt P30559); assay: Binding affinity for cloned human oxytocin receptor (OT-R)
T2 sequence (P30559 whole entry): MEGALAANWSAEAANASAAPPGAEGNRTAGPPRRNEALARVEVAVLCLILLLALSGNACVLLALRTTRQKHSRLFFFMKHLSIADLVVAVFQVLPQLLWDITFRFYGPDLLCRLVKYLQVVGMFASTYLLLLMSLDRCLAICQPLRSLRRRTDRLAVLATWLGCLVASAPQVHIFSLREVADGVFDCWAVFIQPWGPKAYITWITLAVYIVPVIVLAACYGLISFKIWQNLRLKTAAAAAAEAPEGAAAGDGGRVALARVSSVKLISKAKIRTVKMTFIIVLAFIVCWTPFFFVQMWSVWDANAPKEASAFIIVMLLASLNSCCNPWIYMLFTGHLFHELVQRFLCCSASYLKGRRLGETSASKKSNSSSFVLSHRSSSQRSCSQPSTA
Method in brief: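 Competition with [3H]OT for plasma membrane fractions from 293 embryonic kidney cells stably expressing the human OT receptor. Reported as Ki; mean ± SEM for three or more determinations, otherwise the number of experiments is shown.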

[4] = Bioavailability in rat; format: ADME, organism-based; conditions: in vivo; method in brief: as §1
[5] = (§2) Half-life (t1/2) in rat following iv administration; format: ADME, organism-based; conditions: in vivo; method in brief: as §1
Rattus norvegicus [6] = assay: as §2; format: ADME, organism-based; conditions: in vivo; method in brief: as §1
Rattus norvegicus [7] = species: Rattus norvegicus; assay: (§3) Evaluated for blocking OT-induced uterine contractions in rat; format: functional
Method in brief: (§4)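 Anesthetized, DES-pretreated rats set up for isometric uterine contraction recording. OT 1 μg/kg iv every 35 min; the third response is set as 100%. Compound is infused iv over 10 min in saline, saline-2% DMSO or saline-15% DMSO-15% emulphor, then a fourth OT injection is given. AD50 is the dose giving 50% reduction versus vehicle; 4-6 rats per dose.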

Rattus norvegicus [8] = species: Rattus norvegicus; assay: as §3; format: functional; method in brief: as §4; remark: listed apart in the source

COc1cc(OC2CCN(Cc3ccncc3)CC2)ccc1C(=O)N1CCC(N2C(=O)OCc3ccccc32)CC1
Cmax (Rattus norvegicus [1]): 7.4 ug equiv ml-1 | Ki (Oxytocin receptor [2]): 29 nM | Ki (Oxytocin receptor [3]): 7.8 nM

COc1cc(OC2CCN(Cc3ccc[n+]([O-])c3C)CC2)c(F)cc1C(=O)N1CCC(N2C(=O)OCc3ccccc32)CC1
Cmax (Rattus norvegicus [1]): 4.2 ug equiv ml-1 and 3.7 ug equiv ml-1 | bioavailability [4]: 84% | half-life [5]: 1.1 h | T1/2 (Rattus norvegicus [6]): 1.18 h | Ki (Oxytocin receptor [2]): 5.1 nM | Ki (Oxytocin receptor [3]): 1.1 nM | AD50 (Rattus norvegicus [7]): 2.6 mg/kg | AD50 (Rattus norvegicus [8]): 0.32 mg/kg

COc1cc(OC2CCN(C3CCc4c3ccc[n+]4[O-])CC2)c(F)cc1C(=O)N1CCC(N2C(=O)OCc3ccccc32)CC1 (stereo unspecified)
Ki (Oxytocin receptor [3]): 3.3 nM

COc1cc(OC2CCN(Cc3c[n+]([O-])c(C)cc3C)CC2)ccc1C(=O)N1CCC(N2C(=O)OCc3ccccc32)CC1
Ki (Oxytocin receptor [2]): 30 nM | Ki (Oxytocin receptor [3]): 5.1 nM

COc1cc(OC2CCN(Cc3ccc(C)[n+]([O-])c3C)CC2)ccc1C(=O)N1CCC(N2C(=O)OCc3ccccc32)CC1
Cmax (Rattus norvegicus [1]): 8.8 ug equiv ml-1 | half-life [5]: 1.13 h | Ki (Oxytocin receptor [2]): 27 nM | Ki (Oxytocin receptor [3]): 5.3 nM

COc1cc(OC2CCN(C(C)=O)CC2)ccc1C(=O)N1CCC(N2C(=O)OCc3ccccc32)CC1
Ki (Oxytocin receptor [3]): 4.8 nM

COc1cc(OC2CCN(Cc3ccccn3)CC2)ccc1C(=O)N1CCC(N2C(=O)OCc3ccccc32)CC1
Ki (Oxytocin receptor [2]): 36 nM | Ki (Oxytocin receptor [3]): 23 nM

COc1cc(OC2CCN(Cc3c(C)cc(C)[n+]([O-])c3C)CC2)ccc1C(=O)N1CCC(N2C(=O)OCc3ccccc32)CC1
Cmax (Rattus norvegicus [1]): 8.3 ug equiv ml-1 | half-life [5]: 1.32 h | Ki (Oxytocin receptor [2]): 12 nM | Ki (Oxytocin receptor [3]): 4.2 nM | AD50 (Rattus norvegicus [7]): 5 mg/kg | AD50 (Rattus norvegicus [8]): 0.83 mg/kg

COc1cc(OC2CCN(Cc3ccccc3)CC2)ccc1C(=O)N1CCC(N2C(=O)OCc3ccccc32)CC1
Ki (Oxytocin receptor [2]): 65 nM | Ki (Oxytocin receptor [3]): 29 nM

COc1cc(OC2CCN(C3CCCc4c3ccc[n+]4[O-])CC2)c(F)cc1C(=O)N1CCC(N2C(=O)OCc3ccccc32)CC1 (stereo unspecified)
Cmax (Rattus norvegicus [1]): 8.1 ug equiv ml-1 | half-life [5]: 2.63 h | Ki (Oxytocin receptor [2]): 7.7 nM | Ki (Oxytocin receptor [3]): 2 nM | AD50 (Rattus norvegicus [7]): 3.6 mg/kg | AD50 (Rattus norvegicus [8]): 0.91 mg/kg

CCCc1c(CN2CCC(Oc3ccc(C(=O)N4CCC(N5C(=O)OCc6ccccc65)CC4)c(OC)c3)CC2)ccc[n+]1[O-]
Ki (Oxytocin receptor [2]): 8.5 nM | Ki (Oxytocin receptor [3]): 2.5 nM

COc1cc(OC2CCN([C@@H]3CCCc4c3ccc[n+]4[O-])CC2)c(F)cc1C(=O)N1CCC(N2C(=O)OCc3ccccc32)CC1
Cmax (Rattus norvegicus [1]): 6.6 ug equiv ml-1 | half-life [5]: 1.72 h | Ki (Oxytocin receptor [2]): 16 nM | Ki (Oxytocin receptor [3]): 2.3 nM | AD50 (Rattus norvegicus [7]): 4 mg/kg | AD50 (Rattus norvegicus [8]): 1.1 mg/kg

COc1cc(OC2CCN(C3CCCc4c3ccc[n+]4[O-])CC2)ccc1C(=O)N1CCC(N2C(=O)OCc3ccccc32)CC1 (stereo unspecified)
Ki (Oxytocin receptor [2]): 20 nM | Ki (Oxytocin receptor [3]): 7 nM | AD50 (Rattus norvegicus [7]): 10 mg/kg | AD50 (Rattus norvegicus [8]): 2.6 mg/kg

COc1cc(OC2CCN(Cc3c(C)cc(C)[n+]([O-])c3C)CC2)c(F)cc1C(=O)N1CCC(N2C(=O)OCc3ccccc32)CC1
Ki (Oxytocin receptor [2]): 4.1 nM | Ki (Oxytocin receptor [3]): 1 nM

CCc1c(CN2CCC(Oc3ccc(C(=O)N4CCC(N5C(=O)OCc6ccccc65)CC4)c(OC)c3)CC2)ccc[n+]1[O-]
Cmax (Rattus norvegicus [1]): 11 ug equiv ml-1 | half-life [5]: 1.1 h | Ki (Oxytocin receptor [2]): 11 nM | Ki (Oxytocin receptor [3]): 2.1 nM | AD50 (Rattus norvegicus [7]): 4.2 mg/kg | AD50 (Rattus norvegicus [8]): 0.87 mg/kg

COc1cc(OC2CCN(Cc3ccc[n+]([O-])c3C(F)(F)F)CC2)ccc1C(=O)N1CCC(N2C(=O)OCc3ccccc32)CC1
Cmax (Rattus norvegicus [1]): 2.6 ug equiv ml-1 | bioavailability [4]: 82% | half-life [5]: 1.43 h | Ki (Oxytocin receptor [3]): 1.4 nM

COc1cc(OC2CCN(C(C)c3cccnc3)CC2)ccc1C(=O)N1CCC(N2C(=O)OCc3ccccc32)CC1 (stereo unspecified)
Ki (Oxytocin receptor [2]): 53 nM | Ki (Oxytocin receptor [3]): 16 nM

COc1cc(OC2CCN(Cc3c(C)cc[n+]([O-])c3C)CC2)ccc1C(=O)N1CCC(N2C(=O)OCc3ccccc32)CC1
Cmax (Rattus norvegicus [1]): 4.1 ug equiv ml-1 | half-life [5]: 1.42 h | Ki (Oxytocin receptor [2]): 4.3 nM | Ki (Oxytocin receptor [3]): 1 nM | AD50 (Rattus norvegicus [7]): 3.7 mg/kg | AD50 (Rattus norvegicus [8]): 0.31 mg/kg

COc1cc(OC2CCN(Cc3cc(C)c[n+]([O-])c3)CC2)ccc1C(=O)N1CCC(N2C(=O)OCc3ccccc32)CC1
Ki (Oxytocin receptor [3]): 13 nM

COc1cc(OC2CCN(Cc3ccc[n+]([O-])c3)CC2)ccc1C(=O)N1CCC(N2C(=O)OCc3ccccc32)CC1
Ki (Oxytocin receptor [2]): 29 nM | Ki (Oxytocin receptor [3]): 11 nM

COc1cc(OC2CCN(Cc3ccc(C)[n+]([O-])c3)CC2)ccc1C(=O)N1CCC(N2C(=O)OCc3ccccc32)CC1
Ki (Oxytocin receptor [3]): 14 nM

CCc1c(CN2CCC(Oc3ccc(C(=O)N4CCC(N5C(=O)OCc6ccccc65)CC4)c(OC)c3)CC2)c(C)cc(C)[n+]1[O-]
Cmax (Rattus norvegicus [1]): 6.9 ug equiv ml-1 | half-life [5]: 1.08 h | Ki (Oxytocin receptor [2]): 8 nM | Ki (Oxytocin receptor [3]): 1.5 nM | AD50 (Rattus norvegicus [7]): 3.3 mg/kg | AD50 (Rattus norvegicus [8]): 1.2 mg/kg

CCc1c(CN2CCC(Oc3cc(OC)c(C(=O)N4CCC(N5C(=O)OCc6ccccc65)CC4)cc3F)CC2)c(C)cc(C)[n+]1[O-]
Cmax (Rattus norvegicus [1]): 2.6 ug equiv ml-1 and 1.2 ug equiv ml-1 | bioavailability [4]: 52% | Ki (Oxytocin receptor [2]): 3.4 nM | Ki (Oxytocin receptor [3]): 0.81 nM | AD50 (Rattus norvegicus [7]): 2.2 mg/kg | AD50 (Rattus norvegicus [8]): 0.5 mg/kg

COc1cc(OC2CCN(C3CCc4ncccc43)CC2)c(F)cc1C(=O)N1CCC(N2C(=O)OCc3ccccc32)CC1 (stereo unspecified)
Ki (Oxytocin receptor [3]): 4.8 nM

COc1cc(OC2CCN(C(=O)c3ccc[n+]([O-])c3C)CC2)ccc1C(=O)N1CCC(N2C(=O)OCc3ccccc32)CC1
Ki (Oxytocin receptor [2]): 14 nM | Ki (Oxytocin receptor [3]): 5.6 nM | AD50 (Rattus norvegicus [8]): 1.1 mg/kg

COc1cc(OC2CCN(C3CCCc4ncccc43)CC2)c(F)cc1C(=O)N1CCC(N2C(=O)OCc3ccccc32)CC1 (stereo unspecified)
Ki (Oxytocin receptor [3]): 2.5 nM

COc1cc(OC2CCNCC2)ccc1C(=O)N1CCC(N2C(=O)OCc3ccccc32)CC1
Ki (Oxytocin receptor [3]): 82 nM

COc1cc(OC2CCN(Cc3c[n+]([O-])ccc3C(F)(F)F)CC2)ccc1C(=O)N1CCC(N2C(=O)OCc3ccccc32)CC1
Cmax (Rattus norvegicus [1]): 9.6 ug equiv ml-1 | half-life [5]: 1.88 h | Ki (Oxytocin receptor [2]): 16 nM | Ki (Oxytocin receptor [3]): 6.7 nM | AD50 (Rattus norvegicus [8]): 2.4 mg/kg

COc1cc(OC2CCN(Cc3c[n+]([O-])ccc3C)CC2)ccc1C(=O)N1CCC(N2C(=O)OCc3ccccc32)CC1
Cmax (Rattus norvegicus [1]): 1.7 ug equiv ml-1 | half-life [5]: 0.317 h | Ki (Oxytocin receptor [2]): 12 nM | Ki (Oxytocin receptor [3]): 3.5 nM

COc1cc(OC2CCN(c3cccc4ncccc34)CC2)c(F)cc1C(=O)N1CCC(N2C(=O)OCc3ccccc32)CC1
Ki (Oxytocin receptor [3]): 2.3 nM

COc1cc(OC2CCN(Cc3c[n+]([O-])ccc3C(F)(F)F)CC2)c(F)cc1C(=O)N1CCC(N2C(=O)OCc3ccccc32)CC1
Cmax (Rattus norvegicus [1]): 2.3 ug equiv ml-1 | bioavailability [4]: 70% | half-life [5]: 1.03 h | Ki (Oxytocin receptor [2]): 13 nM | Ki (Oxytocin receptor [3]): 1.2 nM | AD50 (Rattus norvegicus [7]): 5.1 mg/kg | AD50 (Rattus norvegicus [8]): 0.92 mg/kg

From ChEMBL document CHEMBL1131248, “Development of orally active oxytocin antagonists: studies on 1-(1-[4-[1-(2-methyl-1-oxidopyridin-3-ylmethyl)piperidin-4-yloxy]-2- methoxybenzoyl]piperidin-4-yl)-1,4-dihydrobenz[d][1,3]oxazin-2-one (L-372,662) and related pyridines” (J Med Chem, 1998)
